Bioassay records: PubChem, Sanford-Burnham Center for Chemical Genomics
SUMO1 PPI mod: alters human SUMO1 binding to SIM partners; P63165; SUMO1 binding to a labelled peptide, TR-FRET, 1 h; inhibition, % at 20 µM; 0.33% of 360,000 active; in the data active = inhibition above about 37%
Scp1 inh: Scp-1 (human) phosphatase inhibition; Q9GZU7; Recombinant Scp1, phosphopeptide, malachite green phosphate absorbance; inhibition, % at 20 µM; 0.88% of 340,000 active;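 active = inhibition above about 50% at 20 µM, limit read from the data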
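assay system = SCP-1 phosphatase catalytic domain, residues 76-261 | buffer or medium = 50 mM Tris acetate pH 5.5, 0.005% Tween-20, 10 mM MgCl2 | incubation = enzyme reaction 45 min at room temperature, colour 5 min, stabilisation 30 min | signal = Phosphate-binding colour reagent, absorbance read at 630 nm | measure = % inhibition at 20 µM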
DNMT1 inh: DNMT1 (human) enzyme inhibition. P26358. DNMT1 molecular beacon, Hinp1I cleavage, fluorescence. inhibition (reported as % activation of signal), % at 10 µM. 0.83% of 360,000 active. AID 588458; in the data active = inhibition above about 50%
LMPTP block: blocks human LMPTP phosphatase; AID 651560; inhibition, % at 20 µM; P24666; 0.22% of 360,000 active; recombinant LMPTP-A, OMFP fluorogenic substrate, fluorescence intensity;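 active = compounds that cut the enzyme signal by at least half of the control window in the single-dose screen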
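Assay system: LMPTP-A enzyme. Input: 0.625 nM LMPTP-A final. Probe or stimulus: 400 µM OMFP. Compound dosing: single 20 µM dose. Schedule: 50 min dark incubation at room temperature. Detection: fluorescence intensity of OMFP turnover product. Read-out: percent inhibition versus substrate-only and uninhibited controls. Benchmarks: no-enzyme low control, uninhibited high control.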
STEP block: STEP (human) phosphatase inhibition; P54829; recombinant STEP, OMFP fluorogenic substrate, fluorescence; inhibition, % at 20 µM; 0.25% of 360,000 active;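 active = inhibition at 20 µM, scaled per plate between control wells, above about 37%, limit read from the data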
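Assay system: isolated STEP enzyme / Timing: 20 min at room temperature, dark / Doses: 20 µM, 1% DMSO / Technique: fluorescence intensity, excitation 480 nm, emission 540 nm / Reagent: fluorogenic phosphatase substrate OMFP at 25 µM final / Measure: percent inhibition scaled to no-enzyme and uninhibited-enzyme controls, plate-pattern corrected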
NadD inh: blocks S. aureus nicotinate mononucleotide adenylyltransferase; purified NadD enzyme, colorimetric absorbance read-out; inhibition, % at 20 µM; 0.78% of 360,000 active; in the data active = inhibition above about 26%
NadD inh conf: NadD (S. aureus) inhibition, single concentration confirmation; inhibition, % at 20 µM; shares compounds with NadD inh; purified S. aureus NadD, colorimetric enzyme assay; 13% of 2,000 active; in the data active = inhibition mostly above about 42%, no sharp cut-off; inactive = mostly below about 42%
Hits are given with their value; n = inactive; x = no result shown. This is a sample that favours compounds with a hit; in the whole collection about 2.4% have one here.

SMILES	SUMO1 PPI mod	Scp1 inh	DNMT1 inh	LMPTP block	STEP block	NadD inh	NadD inh conf
Cc1nc(/N=C(\N)NC(=O)N2c3ccccc3Sc3ccccc32)nc2ccccc12	n	n	n	n	n	31	n
Cc1ccc(-c2csc(NC(=O)CSc3nnc4c(n3)[nH]c3ccccc34)n2)cc1	n	n	n	n	n	58	n
Cc1ccc(Cn2c(=N)c(S(=O)(=O)c3ccc(Br)cc3)cc3c(=O)n4ccccc4nc32)cc1	n	n	n	n	n	n	x
NC(=O)[C@H]1CC2(CC(c3cccc(NC(=O)CC(c4ccccc4)c4ccccc4)c3)=NO2)CN1C(=O)C(c1ccccc1)c1ccccc1 (stereo partly specified)	n	n	n	n	n	33	n
Cc1cc(/C=C2\SC(=O)N(CC(=O)Nc3ccccc3F)C2=O)c(C)n1C	n	n	n	n	n	n	x
Cc1ccc(Cn2c(N)c(S(=O)(=O)c3cccs3)c3nc4ccccc4nc32)cc1	n	n	n	n	n	32	n
COc1cccc(CNC(=O)c2ccc(CS(=O)Cc3ccccc3Cl)o2)c1 (stereo unspecified)	n	x	n	n	n	n	x
C[C@H](CO)N1C[C@H](C)[C@H](CN(C)Cc2cccc(O)c2)OCc2ccccc2-c2c(n(C)c3ccccc23)C1=O	n	x	n	n	n	n	x
Cc1cccc(-c2cc3c(N=O)c4ccccc4c-3n[nH]2)c1	n	n	n	n	n	n	x
CCN(CC)CCOC(=O)c1ccc(N/C=C(/C#N)c2nc(-c3ccc(OC)cc3)cs2)cc1	81	n	n	n	n	32	n
CCCOc1ccc(N2CC(C(=O)Nc3ccc(N4CCOCC4)cc3)CC2=O)cc1 (stereo unspecified)	n	n	n	n	n	n	x
Cc1ccc(NC(=O)C2(c3ccccc3)CCCC2)nc1	n	n	n	n	n	31.5	n
O=C1NC(Cc2ccc(O)cc2)c2nc3ccc(Br)cc3c(=O)n2-c2cc3ccccc3cc21 (stereo unspecified)	n	x	n	n	n	31	n
Cc1cc(C)c2c(c1)C1C=CCC1C(c1ccc(S(=O)(=O)N3CCOCC3)cc1)N2 (stereo unspecified)	n	n	n	n	n	n	x
CCCn1c(N)c(N(CCOC)C(=O)c2cccc(S(=O)(=O)N3CCCc4ccccc43)c2)c(=O)[nH]c1=O	n	n	n	n	n	n	x
O=C(/C=C/[C@H]1O[C@@H](n2ccc(=O)[nH]c2=O)[C@H](O)[C@@H]1O)NCCc1cccs1	n	x	n	n	n	n	x
Cn1ccc2ccc(C3=CC(=O)C[C@H](c4ccc(F)cc4)C3)cc21	n	n	n	n	n	n	x
COc1cc(C2C(C#N)=C(N)Oc3c2ccc2ccccc32)ccc1OCC(=O)Nc1ccc(C)cc1 (stereo unspecified)	n	n	n	n	n	40	n
O/N=C1\CCC\C1=C/c1ccco1	n	n	n	n	n	n	x
CCn1cc(CN2CCc3c([nH]c4ccccc34)C2c2cccc(OC)c2OC)c(C)n1 (stereo unspecified)	n	n	n	n	n	n	x
Clc1ccccc1-c1nn2c(-c3ccccn3)nnc2s1	n	n	n	n	n	n	x
COc1ccc(-n2c(=S)[nH]c3c(sc(=S)n3-c3ccccc3)c2=O)c(OC)c1	n	n	n	n	n	30	n
CCOc1ccc(CCN2C(=S)N([C@@H](Cc3ccc(O)cc3)CN3CCCC3CN3C(=S)NC[C@@H]3Cc3ccc(O)cc3)C[C@@H]2CC(C)C)cc1 (stereo partly specified)	n	n	n	n	n	43	n
O=c1[nH]c(C2CCN(S(=O)(=O)c3ccc4c(c3)OCCO4)CC2)nc2c1nnn2Cc1ccccc1F	n	n	n	n	n	34	n
CCOC(=O)C1=C(C)N=c2s/c(=C/c3cccc([N+](=O)[O-])c3O)c(=O)n2C1c1ccc(OC)cc1OC (stereo unspecified)	n	n	n	n	n	36	n
SMILES	SUMO1 PPI mod	Scp1 inh	DNMT1 inh	LMPTP block	STEP block	NadD inh	NadD inh conf
COc1ccc(OC)c(CCNC(=O)c2ccc3c(=O)[nH]c4c(C(=O)NC(C)C)sc(=S)n4c3c2)c1	n	n	n	n	n	33	n
Cc1ccc2nc(/C(C#N)=C/c3ccc(O)c(O)c3)[nH]c2c1	n	n	n	n	n	n	x
CC(NC(=O)c1noc2c1CCCC2)c1ccccc1 (stereo unspecified)	n	n	n	n	n	n	x
CCOc1ccc(CCN2C(=O)C(=O)N([C@@H](Cc3ccccc3)CN3CCC[C@H]3CN3C(=O)C(=O)NC[C@@H]3Cc3ccccc3)C[C@@H]2Cc2ccccc2)cc1	n	x	x	n	x	n	x
Cn1c(-c2c(N)n(CCCc3ccccc3)c3nc4ccccc4nc23)nc2ccccc21	n	n	n	n	n	35.1	n
CCCC[n+]1c2ccccc2cc2ccccc21	n	n	n	n	n	n	x
